Source: ChEMBL document CHEMBL3627626, “6-Substituted Pyrrolo[2,3-d]pyrimidine Thienoyl Regioisomers as Targeted Antifolates for Folate Receptor α and the Proton-Coupled Folate Transporter in Human Tumors” (J Med Chem, 2015)
The source made the active and inactive calls. The calls are words filed in the database; no cut-off is given here.

Legend:
SK-OV-3 = assay: Antiproliferative activity against human SKOV3 cells after 96 hrs by CellTiter-Blue assay in presence of 200 nM folic acid; format: functional, cell-based; conditions: SK-OV-3, 96 h
Summary of the method: (§1)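 IGROV1 and SKOV3 cells plated at ~2500–5000 cells/well in folate-free RPMI 1640 with 10% dialyzed FBS, antibiotics and 2 nM LCV, over a range of drug concentrations, ±200 nM folic acid in parallel. Incubated up to 96 h. Viability read by Cell Titer Blue fluorescence (ex 560/em 590 nm).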

PC43-10 = assay: Selectivity ratio of IC50 for human RFC expressed in Chinese hamster PC43-10 cells assessed as cell growth inhibition to IC50 for human PCFT expressed in Chinese hamster R2/PCFT4 cells assessed as cell growth inhibition; format: cell-based
[1] = molecular target: T1, Proton-coupled folate transporter (Homo sapiens) (UniProt Q96NT5); assay: Binding affinity to human PCFT expressed in Chinese hamster R2/PCFT4 cells assessed as intracellular drug transport rate at 37 degC at pH 5.5 measured over 2 mins by Lineweaver-Burk plot analysis; format: cell-based
T1 sequence (whole entry): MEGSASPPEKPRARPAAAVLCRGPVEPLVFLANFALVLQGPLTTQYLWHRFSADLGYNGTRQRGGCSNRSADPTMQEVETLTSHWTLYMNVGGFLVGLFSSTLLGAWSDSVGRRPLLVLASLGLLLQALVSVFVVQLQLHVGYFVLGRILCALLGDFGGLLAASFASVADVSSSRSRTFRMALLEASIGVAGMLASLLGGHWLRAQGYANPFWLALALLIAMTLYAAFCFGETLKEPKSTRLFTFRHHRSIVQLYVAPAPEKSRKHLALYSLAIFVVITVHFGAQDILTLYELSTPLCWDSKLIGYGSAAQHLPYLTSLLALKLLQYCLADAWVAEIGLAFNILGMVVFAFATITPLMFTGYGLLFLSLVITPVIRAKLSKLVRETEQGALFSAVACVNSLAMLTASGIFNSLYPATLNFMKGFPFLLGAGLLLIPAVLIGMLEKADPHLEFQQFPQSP
Summary of the method: (§2)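 R2/PCFT4 CHO cells were grown as monolayers, transferred to spinner flasks, and used as suspensions (5–10 × 10⁷ cells). Uptake was quenched with ice-cold DPBS and cells were NaOH-solubilized. Results are pmol/mg protein; Kt and Vmax come from Lineweaver–Burke plots.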

[2] = molecular target: T2, Trifunctional purine biosynthetic protein adenosine-3 (Homo sapiens) (UniProt P22102); assay: Inhibition of GARFTase in human KB cells expressing FRalpha/PCFT/RFC assessed as cell growth inhibition after 96 hrs by CellTiter-Blue assay in presence of thymidine; format: cell-based
T2 sequence (whole entry): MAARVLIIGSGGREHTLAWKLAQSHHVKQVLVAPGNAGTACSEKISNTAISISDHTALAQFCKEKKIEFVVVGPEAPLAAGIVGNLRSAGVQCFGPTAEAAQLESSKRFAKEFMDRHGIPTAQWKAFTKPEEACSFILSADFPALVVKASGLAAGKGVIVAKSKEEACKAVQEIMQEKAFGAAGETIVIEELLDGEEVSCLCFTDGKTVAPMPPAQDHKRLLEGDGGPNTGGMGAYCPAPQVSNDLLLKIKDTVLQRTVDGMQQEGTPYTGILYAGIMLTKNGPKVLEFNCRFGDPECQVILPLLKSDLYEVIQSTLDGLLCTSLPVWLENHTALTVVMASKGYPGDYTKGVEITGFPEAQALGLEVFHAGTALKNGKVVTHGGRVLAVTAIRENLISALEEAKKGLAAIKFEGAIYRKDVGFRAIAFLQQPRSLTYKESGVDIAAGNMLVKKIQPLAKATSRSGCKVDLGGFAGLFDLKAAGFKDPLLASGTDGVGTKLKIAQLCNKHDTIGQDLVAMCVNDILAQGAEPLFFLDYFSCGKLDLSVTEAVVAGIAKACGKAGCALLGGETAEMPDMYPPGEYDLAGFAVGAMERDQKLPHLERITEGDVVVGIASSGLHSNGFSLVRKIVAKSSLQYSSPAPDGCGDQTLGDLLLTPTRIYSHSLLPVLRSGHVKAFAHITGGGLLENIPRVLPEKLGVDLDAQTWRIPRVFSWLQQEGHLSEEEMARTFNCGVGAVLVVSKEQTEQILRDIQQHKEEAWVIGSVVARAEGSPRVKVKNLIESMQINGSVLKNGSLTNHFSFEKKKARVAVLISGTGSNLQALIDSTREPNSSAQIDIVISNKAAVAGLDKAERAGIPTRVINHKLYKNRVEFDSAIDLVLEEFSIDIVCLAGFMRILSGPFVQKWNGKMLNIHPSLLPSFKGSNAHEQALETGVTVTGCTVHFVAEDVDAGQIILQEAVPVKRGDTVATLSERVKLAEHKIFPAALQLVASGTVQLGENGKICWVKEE

R2 [3] = assay: Cytotoxicity against PCFT-null Chinese hamster R2 cells assessed as cell growth inhibition after 96 hrs by CellTiter-Blue assay; format: cell-based, Cricetulus griseus; conditions: R2, 96 h
[4] = molecular target: T1, Proton-coupled folate transporter (Homo sapiens); assay: Binding affinity to human PCFT expressed in Chinese hamster R2/PCFT4 cells assessed as intracellular drug transport rate at 37 degC at pH 6.8 measured over 2 mins by Lineweaver-Burk plot analysis; format: cell-based; summary of the method: as §2
[5] = molecular target: T1, Proton-coupled folate transporter (Homo sapiens); assay: Binding affinity to human PCFT expressed in Chinese hamster R2/PCFT4 cells assessed as cell growth inhibition after 96 hrs by CellTiter-Blue assay in presence of 200 nM folic acid; format: cell-based
Summary of the method: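 Human-PCFT-transfected R2 CHO cells, precultured with G418, were plated at ~2500–5000 cells/well across a range of drug concentrations. Medium was folate-free RPMI 1640 (pH 7.2) with 25 nM LCV and 10% dialyzed FBS. Parallel wells received 200 nM folic acid. Incubated up to 96 h, then read with CellTiter Blue fluorescence (ex 560/em 590 nm).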

[6] = molecular target: T2, Trifunctional purine biosynthetic protein adenosine-3 (Homo sapiens); assay: Inhibition of GARFTase in human KB cells expressing FRalpha/PCFT/RFC assessed as cell growth inhibition after 96 hrs by CellTiter-Blue assay in presence of AICA; format: cell-based
R2 [7] = assay: Cellular uptake in PCFT-null Chinese hamster R2 cells at 0.5 uM at 37 degC at pH 5.5 measured over 2 mins; format: ADME, cell-based, Cricetulus griseus; conditions: r2, pH 5.5, 2 min
Summary of the method: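 R2/PCFT4 or PCFT-null R2 CHO cells were grown in suspension from spinner flasks. Uptake of 0.5 μM [3H]drug measured over 2 min at 37 °C in MES-buffered saline pH 5.5, with or without 10 μM unlabeled competitor. Uptake was quenched with ice-cold DPBS and cells solubilised in NaOH. Results are pmol/mg protein, mean ±SEM of three experiments.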

[8] = molecular target: T1, Proton-coupled folate transporter (Homo sapiens); assay: Binding affinity to human PCFT expressed in Chinese hamster R2/PCFT4 cells assessed as increase in intracellular drug transport at 0.5 uM at 37 degC at pH 5.5 measured over 5 mins in presence of AGF94; format: cell-based
IGROV-1 = assay: Antiproliferative activity against human IGROV1 cells after 96 hrs by CellTiter-Blue assay; format: functional, cell-based; conditions: IGROV-1, 96 h; summary of the method: as §1

With `Nc1nc2[nH]c(CCCc3cc(C(=O)N[C@@H](CCC(=O)O)C(=O)O)cs3)cc2c(=O)[nH]1` the IC50 (SK-OV-3) was 76 nM, the Ratio IC50 (PC43-10) was 29 and the K [1] was 0.22 µM. For the same compound, the inhibition [2] was “Active”, the IC50 (R2 [3]) was 290 nM and the K [4] was 0.17 µM. For the same compound, the Activity [5] was “Active”, the inhibition [6] was “inactive” and the Drug uptake (R2 [7]) was “Not Active”. For the same compound, the Activity [8] was “inactive” and the IC50 (IGROV-1) was 0.77 nM.
